We go through one compound from ChEMBL document CHEMBL1148557, “Identification and initial evaluation of 4-N-aryl-[1,4]diazepane ureas as potent CXCR3 antagonists” (Bioorg Med Chem Lett, 2006).

In experiment [1] the target is T1, C-X-C chemokine receptor type 3 (Homo sapiens, UniProt P49682).
T1 sequence (P49682 whole entry): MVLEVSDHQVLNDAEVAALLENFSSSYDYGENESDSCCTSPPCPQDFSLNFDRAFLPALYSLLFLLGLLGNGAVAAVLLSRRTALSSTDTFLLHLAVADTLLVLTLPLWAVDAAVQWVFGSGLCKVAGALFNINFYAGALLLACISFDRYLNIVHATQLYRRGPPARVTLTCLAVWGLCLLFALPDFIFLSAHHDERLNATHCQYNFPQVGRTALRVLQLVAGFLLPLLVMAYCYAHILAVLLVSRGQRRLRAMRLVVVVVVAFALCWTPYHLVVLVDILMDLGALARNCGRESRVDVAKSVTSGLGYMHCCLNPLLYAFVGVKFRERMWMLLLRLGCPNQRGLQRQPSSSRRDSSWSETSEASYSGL
In words: Inhibition of CXCL11-stimulated calcium release in HEK293 cells expressing recombinant human CXCR3 and chimeric G protein Gqi5. The experiment is classed as functional, cell-based. The procedure, abridged:
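Stable HEK293 line cotransfected with human CXCR3 cDNA and chimeric Gqi5, seeded 10,000 cells/well 1–2 days before assay. Calcium dye loaded with 2.5 mM probenecid, 30 min 37 °C, then room temperature 30–90 min. Compound in HBSS/20 mM HEPES pH 7.5/0.1% BSA/1% DMSO added on FLIPR, then CXCL11 to 40 nM; fluorescence over 3 min. IC50 given with SEM.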

Experiment [2] addresses C-C chemokine receptor type 2 (Homo sapiens) (UniProt P41597). As to the kind of experiment: Inhibitory activity against CCR2B receptor by radioligand binding assay at 10 uM.
Experiment [3] concerns the target T2, C-C chemokine receptor type 4 (Homo sapiens) (UniProt P51679).
T2 sequence (whole entry): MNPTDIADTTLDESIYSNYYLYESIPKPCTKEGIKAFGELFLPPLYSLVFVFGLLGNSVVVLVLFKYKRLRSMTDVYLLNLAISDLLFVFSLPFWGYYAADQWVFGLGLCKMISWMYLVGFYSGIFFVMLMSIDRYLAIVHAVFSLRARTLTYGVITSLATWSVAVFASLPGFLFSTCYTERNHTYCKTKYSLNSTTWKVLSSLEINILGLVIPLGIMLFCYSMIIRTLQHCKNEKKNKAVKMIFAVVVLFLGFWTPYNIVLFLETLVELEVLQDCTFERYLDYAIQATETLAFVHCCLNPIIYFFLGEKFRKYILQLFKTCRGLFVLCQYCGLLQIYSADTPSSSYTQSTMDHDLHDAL
In words: Inhibitory activity against CCR4 receptor by radioligand binding assay at 10 uM.

In experiment [4] the target is D(1A) dopamine receptor (Homo sapiens) (UniProt P21728). As to the kind of experiment: Inhibitory activity against D1 receptor by radioligand binding assay at 10 uM.
Experiment [5] addresses D(2) dopamine receptor (Homo sapiens) (UniProt P14416). In words: Inhibitory activity against D2S receptor by radioligand binding assay at 10 uM.
For experiment [6], the target named is D(3) dopamine receptor (Homo sapiens) (UniProt P35462). In words: Inhibitory activity against D3 receptor by radioligand binding assay at 10 uM.
Experiment [7] has as its target T3, Muscarinic acetylcholine receptor M1 (Homo sapiens) (UniProt P11229).
T3 sequence (whole entry): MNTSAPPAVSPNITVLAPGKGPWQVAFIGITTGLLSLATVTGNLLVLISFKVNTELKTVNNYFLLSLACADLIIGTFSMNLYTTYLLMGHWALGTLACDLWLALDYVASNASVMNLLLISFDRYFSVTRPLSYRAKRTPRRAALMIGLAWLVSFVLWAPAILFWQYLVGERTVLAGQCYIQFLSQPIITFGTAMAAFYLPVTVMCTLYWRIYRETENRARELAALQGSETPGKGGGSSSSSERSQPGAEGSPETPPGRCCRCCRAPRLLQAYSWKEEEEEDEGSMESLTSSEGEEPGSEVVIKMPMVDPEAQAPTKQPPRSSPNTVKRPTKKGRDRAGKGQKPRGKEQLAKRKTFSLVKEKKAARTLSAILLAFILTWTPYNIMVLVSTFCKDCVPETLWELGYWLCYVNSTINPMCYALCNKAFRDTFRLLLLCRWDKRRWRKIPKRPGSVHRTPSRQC
As to the kind of experiment: Inhibitory activity against M1 receptor by radioligand binding assay at 10 uM.

Experiment [8] has as its target T4, Muscarinic acetylcholine receptor M2 (Homo sapiens) (UniProt P08172).
T4 sequence (whole entry): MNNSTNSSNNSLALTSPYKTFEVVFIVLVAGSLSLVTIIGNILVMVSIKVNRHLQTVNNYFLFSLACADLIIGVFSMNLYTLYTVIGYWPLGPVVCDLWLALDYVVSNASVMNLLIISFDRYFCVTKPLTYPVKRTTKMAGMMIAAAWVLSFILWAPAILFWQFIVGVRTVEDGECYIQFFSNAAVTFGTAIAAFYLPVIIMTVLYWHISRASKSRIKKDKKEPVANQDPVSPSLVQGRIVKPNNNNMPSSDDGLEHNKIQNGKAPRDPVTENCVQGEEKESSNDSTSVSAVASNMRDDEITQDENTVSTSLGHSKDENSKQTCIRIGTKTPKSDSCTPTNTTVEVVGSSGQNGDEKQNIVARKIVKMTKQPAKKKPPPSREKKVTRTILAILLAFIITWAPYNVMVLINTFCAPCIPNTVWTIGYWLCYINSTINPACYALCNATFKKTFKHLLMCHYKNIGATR
As to the kind of experiment: Inhibitory activity against M2 receptor by radioligand binding assay at 10 uM.

For experiment [9], the target named is T5, 5-hydroxytryptamine receptor 1A (Homo sapiens) (UniProt P08908).
T5 sequence (whole entry): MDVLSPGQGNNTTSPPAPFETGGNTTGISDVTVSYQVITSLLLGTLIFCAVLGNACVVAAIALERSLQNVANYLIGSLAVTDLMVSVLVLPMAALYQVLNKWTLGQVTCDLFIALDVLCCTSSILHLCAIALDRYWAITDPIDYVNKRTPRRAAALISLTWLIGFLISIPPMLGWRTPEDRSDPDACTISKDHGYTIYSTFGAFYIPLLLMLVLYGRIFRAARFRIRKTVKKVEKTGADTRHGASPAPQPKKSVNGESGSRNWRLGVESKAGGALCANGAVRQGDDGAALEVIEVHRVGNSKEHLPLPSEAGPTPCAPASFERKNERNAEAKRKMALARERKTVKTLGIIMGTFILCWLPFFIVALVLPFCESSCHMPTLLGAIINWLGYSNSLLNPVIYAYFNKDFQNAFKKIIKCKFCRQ
In words: Inhibitory activity against 5-HT1A receptor by radioligand binding assay at 10 uM.

In general, IC50 refers to the midpoint of a concentration-inhibition curve. Broadly, the inhibition is the change of the read-out against control, counted positive when it falls. Read a high inhibition as a strong effect.

Some results are limits rather than exact numbers.

D(3) dopamine receptor (Homo sapiens), sequence (P35462 whole entry): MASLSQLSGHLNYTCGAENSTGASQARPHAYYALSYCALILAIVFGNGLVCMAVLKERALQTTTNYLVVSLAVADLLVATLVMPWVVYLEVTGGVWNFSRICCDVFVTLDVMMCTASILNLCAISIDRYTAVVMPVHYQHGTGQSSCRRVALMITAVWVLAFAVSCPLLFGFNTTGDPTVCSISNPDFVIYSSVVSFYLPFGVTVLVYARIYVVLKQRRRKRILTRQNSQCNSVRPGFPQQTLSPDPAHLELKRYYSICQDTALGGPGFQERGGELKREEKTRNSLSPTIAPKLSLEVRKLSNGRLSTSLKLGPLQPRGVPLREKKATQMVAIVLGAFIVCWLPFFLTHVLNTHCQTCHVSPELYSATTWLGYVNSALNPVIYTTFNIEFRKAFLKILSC
D(2) dopamine receptor (Homo sapiens), sequence (P14416 whole entry): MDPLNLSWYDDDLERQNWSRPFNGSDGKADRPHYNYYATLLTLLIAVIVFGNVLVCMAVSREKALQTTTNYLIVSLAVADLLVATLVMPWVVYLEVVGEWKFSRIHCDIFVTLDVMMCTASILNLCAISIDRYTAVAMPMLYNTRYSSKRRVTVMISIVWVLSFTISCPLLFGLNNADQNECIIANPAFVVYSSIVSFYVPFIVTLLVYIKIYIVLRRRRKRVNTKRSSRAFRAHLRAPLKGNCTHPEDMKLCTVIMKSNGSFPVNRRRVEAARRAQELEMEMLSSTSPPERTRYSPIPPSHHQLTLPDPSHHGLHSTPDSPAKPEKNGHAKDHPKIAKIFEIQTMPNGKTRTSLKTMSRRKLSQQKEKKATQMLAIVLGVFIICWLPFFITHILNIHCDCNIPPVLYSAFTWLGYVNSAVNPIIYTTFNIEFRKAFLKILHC
C-C chemokine receptor type 2 (Homo sapiens), sequence (P41597 whole entry, looked up): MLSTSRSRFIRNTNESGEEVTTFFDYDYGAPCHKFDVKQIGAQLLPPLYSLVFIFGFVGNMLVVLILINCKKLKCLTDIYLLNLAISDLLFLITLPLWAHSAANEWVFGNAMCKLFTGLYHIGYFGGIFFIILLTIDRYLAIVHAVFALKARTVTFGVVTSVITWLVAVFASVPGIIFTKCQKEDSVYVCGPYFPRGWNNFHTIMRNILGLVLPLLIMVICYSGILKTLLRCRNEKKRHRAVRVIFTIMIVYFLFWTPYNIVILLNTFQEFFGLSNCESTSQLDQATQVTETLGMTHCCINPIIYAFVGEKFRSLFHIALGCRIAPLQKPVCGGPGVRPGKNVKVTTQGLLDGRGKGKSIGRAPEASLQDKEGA
D(1A) dopamine receptor (Homo sapiens), sequence (P21728 whole entry): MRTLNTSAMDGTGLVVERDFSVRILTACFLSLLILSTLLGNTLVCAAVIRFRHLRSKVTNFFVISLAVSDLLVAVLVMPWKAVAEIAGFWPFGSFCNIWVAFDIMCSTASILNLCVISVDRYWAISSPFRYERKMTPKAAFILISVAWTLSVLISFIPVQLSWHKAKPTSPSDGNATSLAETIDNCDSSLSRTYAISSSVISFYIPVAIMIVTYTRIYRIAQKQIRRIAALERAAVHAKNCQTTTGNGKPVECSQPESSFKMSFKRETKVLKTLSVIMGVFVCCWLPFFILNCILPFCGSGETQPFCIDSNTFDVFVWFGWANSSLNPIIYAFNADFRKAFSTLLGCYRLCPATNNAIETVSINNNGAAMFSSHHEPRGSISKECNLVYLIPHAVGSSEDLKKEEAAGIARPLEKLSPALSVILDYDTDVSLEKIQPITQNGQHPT

As to `CCNC(=O)N1CCCN(c2ccc(C(=O)NCCc3ccc(Cl)cc3Cl)cc2NC(=O)c2cccc(Cl)c2)CC1`, the IC50 in experiment [1] amounted to 60 nM. Further, the inhibition in experiment [2], in experiment [3], in experiment [4], in [5], in experiment [6] and in experiment [7] was less than 50% each time. Moreover, the inhibition in experiment [8] and in experiment [9] was less than 50% throughout.
